Assay results from different studies.
Compare with care: the assays were run in different laboratories.
CASP9: Caspase-9 (CASP9, Homo sapiens, UniProt P55211)
PPARA: Peroxisome proliferator-activated receptor alpha (PPARA, Homo sapiens, UniProt Q07869)

SMILES	target	assay	system	conditions	quantity	result
CCOC(=O)c1ccc(OC(=O)CCCCCNC(=N)N)cc1	Ubiquitin carboxyl-terminal hydrolase 7 (USP7, Homo sapiens, UniProt Q93009)	enzyme activity, inhibitor		10 µM	inhibition	0%
Cc1ncc(C)n2nc(/C=C/c3nc(N4CCCC4)cc(N4CCOCC4)n3)nc12	CASP9	enzyme activity, inhibitor		10 µM	inhibition	11%
O=C(O)C(F)(F)C(F)(F)C(F)(F)C(F)(F)C(F)(F)C(F)(F)C(F)(F)F	PPARA	reporter gene, agonist, luciferase	COS-7		Emax	92%
N=C(N)c1ccc2cc(OC(=O)c3ccc(N=C(N)N)cc3)ccc2c1	Interstitial collagenase (MMP1, Homo sapiens, UniProt P03956)	enzyme activity, inhibitor		10 µM	inhibition	0%
C#Cc1n[nH]c2c(-c3cn([C@@H](C)c4ccccn4)c(=O)[nH]c3=O)cc(F)cc12	Eukaryotic elongation factor 2 kinase (EEF2K, Homo sapiens, UniProt O00418)	enzyme activity, inhibitor		0.1 µM	inhibition	4.2%
CN(C)C(=O)COC(=O)Cc1ccc(OC(=O)c2ccc(NC(=N)N)cc2)cc1	CASP9	enzyme activity, inhibitor		10 µM	inhibition	0%
COc1cc(Nc2ncc(F)c(Nc3ccc4c(n3)NC(=O)C(C)(C)O4)n2)cc(OC)c1OC	Serine/threonine-protein kinase NIM1 (NIM1K, Homo sapiens, UniProt Q8IY84)	binding, competition with immobilised ligand		10 µM	inhibition	84%
COc1ncccc1-c1cnn2ccc(N3CCN(C(=O)OC(C)C)CC3)nc12	Mitogen-activated protein kinase kinase kinase 1 (MAP3K1, Homo sapiens, UniProt Q13233)	binding, competition with immobilised ligand		1 µM	remaining binding	49%
Clc1cccc(-c2c[nH]c3ncnc(N4CCOCC4)c23)c1	Serine/threonine-protein kinase 4 (STK4, Homo sapiens, UniProt Q13043)	thermal stability, DSF		20 µM	ΔTm	> 8 °C
Cc1nn(C)cc1-c1nc2c(N3CCN(Cc4ccc(Cl)cc4)CC3)c(Cl)cnc2[nH]1	Cyclin-dependent kinase-like 1 (CDKL1, Homo sapiens, UniProt Q00532)	binding, competition with immobilised ligand		1 µM	remaining binding	100%
O=C(Nc1cccnn1)N1CCN([C@@H]2CCOc3cc(C(F)(F)F)ccc32)CC1	Corticotropin-releasing factor receptor 1 (CRHR1, Homo sapiens, UniProt P34998)	ligand displacement		20 µM	inhibition	-62%
O=C(O)C(F)(OC(F)(F)C(F)(F)C(F)(F)F)C(F)(F)F (stereo not drawn)	PPARA	reporter gene, agonist, luciferase			Emax	134%
Nc1ncc(-c2nc(N3CCOCC3)nc(N3CCOCC3)n2)c(C(F)F)n1	Hepatocyte growth factor receptor (MET, Homo sapiens, UniProt P08581, M1250T)	cell-free assay, competition with immobilised ligand		10 µM	remaining binding	100%
CN1CCN(c2ccc(Nc3nccc(-c4cccc([N+](=O)[O-])c4)n3)cc2C(F)(F)F)CC1	Calcium-dependent protein kinase 1 (CDPK1, Plasmodium falciparum, UniProt P62344)	binding		10 µM	remaining binding	4.2%
O=S(=O)(O)C(F)(F)C(F)(F)OC(F)(C(F)(F)F)C(F)(F)OC(F)C(F)(F)F (stereo not drawn)	PPARA	reporter gene, agonist, luciferase			Emax	28%
